Consider seven compounds from publication PMC8667933 (Journal of Enzyme Inhibition and Medicinal Chemistry, 2021).

Some results are limits rather than exact numbers.

Data set [1] concerns the target T1, ERRα (Homo sapiens, UniProt P11474).
T1 sequence (P11474 193-421 limits assumed): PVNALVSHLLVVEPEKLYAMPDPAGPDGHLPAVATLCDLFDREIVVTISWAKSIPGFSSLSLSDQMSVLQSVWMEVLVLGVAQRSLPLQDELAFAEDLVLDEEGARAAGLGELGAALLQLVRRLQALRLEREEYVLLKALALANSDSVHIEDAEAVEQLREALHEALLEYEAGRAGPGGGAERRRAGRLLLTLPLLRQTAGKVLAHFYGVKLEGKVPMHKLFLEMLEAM
Nature of the data set: ERRα functional assay: mammalian two-hybrid reporter gene assay. Format: cell-based. (A reporter such as luciferase makes a cellular process visible.)

Data set [2] has as its target T2, ERRα LBD (Homo sapiens, UniProt P11474).
T2 sequence (P11474 193-421 limits assumed): T1 sequence (P11474 193-421 limits assumed)
Nature of the data set: TR-FRET co-activator assay. Format: binding. A general note: Time-resolved FRET reads energy transfer from a long-lived donor to a nearby acceptor.

Data set [3] concerns MCF-7. Nature of the data set: CCK-8 cell viability assay, MCF-7. To be noted: for suppression of cell proliferation: MCF-7, 10 μM, CCK-8. The class given is cell-based, human. Put shortly:
(§1)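 Log-phase cells seeded in 96-well plates and incubated overnight, then exposed to test compound or vehicle. Viability runs: 1, 3 and 10 μM for 24 h and 48 h. IC50: a range of concentrations for 24 h. Proliferation read by CCK-8 per kit procedure. Mean ± SEM of n = 3; two-tailed unpaired t-test vs vehicle.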
A general note: Tetrazolium dyes change colour on reduction, which living cells bring about.

The subject of data set [4] is MDA-MB-231. Nature of the data set: CCK-8 cell viability assay, MDA-MB-231. Format: cell-based, human. To be noted: for suppression of cell proliferation: MDA-MB-231, 10 μM, CCK-8. Summed up:
as §1

In data set [5] the test system is HCC-1937. Kind of data set: CCK-8 cell viability assay, HCC-1937. The class given is cell-based, human. The conditions noted are these: for suppression of cell proliferation: HCC-1937, 10 μM, CCK-8. Summed up: as §1
Data set [6] deals with MCF-7. Kind of data set: Colony formation assay, MCF-7. The class given is cell-based, human. To be noted: MCF-7, high-dose 1 μM. Summed up: (§2)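 1 × 10^3 cells/well plated in 6-well plates and cultured overnight. Medium then replaced with vehicle or test compound at 0.3 or 1 μM. Exposure is 7 days per legend and 2 weeks (until colonies visible) per methods. Colonies washed with PBS, fixed in 4% paraformaldehyde, stained 30 min with 0.1% crystal violet, imaged and counted. n = 3, mean ± SEM, unpaired t-test.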

Data set [7] has as its system MDA-MB-231. Nature of the data set: Colony formation assay, MDA-MB-231. The class given is cell-based, human. Put shortly: as §2
Data set [8] has as its system MCF-7 and MDA-MB-231 cells. Nature of the data set: Transwell migration assay. Format: cell-based, human. To be noted: 24 h.
The subject of data set [9] is MCF-7. Nature of the data set: Transwell invasion assay. Format: cell-based, human. To be noted: MCF-7, high-dose (3 μM), 24 h.
In data set [10] the test system is MDA-MB-231. Nature of the data set: Transwell invasion assay. The class given is cell-based, human. The conditions noted are these: 24 h.
Data set [11] has as its system ERRα-regulated target genes (PGC-1α, PDK4, osteopontin, pS2). Kind of data set: Quantitative RT-PCR of ERRα-regulated target genes in MDA-MB-231 cells. To be noted: high-dose 3 μM, 24 h. Format: cell-based, human. Put shortly:
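MDA-MB-231 cells exposed 24 h to 0.1% DMSO or test compound at 1 or 3 μM. Total RNA isolated with Trizol, reverse-transcribed, and analysed by real-time PCR for PGC-1α, PDK4, osteopontin (SPP1) and pS2 (TFF1) mRNA. Mean ± SEM of n = 3; two-tailed unpaired t-test vs vehicle.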

Data set [12] concerns MDA-MB-231 xenograft tumour. Kind of data set: Breast cancer xenografts in nude mice. The class given is in vivo, BALB/c nude mice. To be noted: 30 mg/kg every other day, intraperitoneally, 30 days. Summed up: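 6-week-old BALB/c nude mice were implanted subcutaneously with 2 × 10^6 MDA-MB-231 cells each. Dosing began once tumours averaged >100 mm3: i.p. 30 mg/kg every other day for 30 days in 0.9% saline with 0.5% 2-phenylethanol and 1.5% Tween 80, vehicle-only controls. Tumours measured every 5 days, V = length × width² × 0.5; body weight every 10 days. n = 6, mean ± SEM, two-tailed unpaired t-test vs vehicle.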

Data set [13] relates to MDA-MB-231 cells with ERRα knock-down. Kind of data set: Viability of MDA-MB-231 cells after ERRα knock-down. The conditions noted are these: siRNA (legend: shERRα vs shCtrl). Format: cell-based, human.
Data set [14] is described as follows: Body weight and overt toxicity in xenograft mice. The class given is in vivo, BALB/c nude mice. The conditions noted are these: 30 mg/kg every other day, intraperitoneally, vs control group.

Regarding `O=[N+]([O-])c1ccc(S(=O)(=O)Nc2ccccc2Oc2ccccc2)cc1` [compound 8, 4-Nitro-N-(2-phenoxyphenyl)benzenesulfonamide], the IC50 in [1] worked out at 1.76 µM.

Take `O=[N+]([O-])c1ccc(S(=O)(=O)Nc2ccccc2Oc2ccc(Cl)cc2)cc1` [compound 9, N-(2–(4-chlorophenoxy)phenyl)-4-nitrobenzenesulfonamide]: in data set [1], the IC50 is 2.02 µM.

In turn, `Cc1ccc(Oc2ccccc2NS(=O)(=O)c2ccc([N+](=O)[O-])cc2)cc1` [compound 10, 4-Nitro-N-(2-(p-tolyloxy)phenyl)benzenesulfonamide] came in with an IC50 in data set [1] of 1.23 µM. Also, the “inhibiting activity relative to compound 14” value in data set [1] (ratio of IC50 values, compound 10 vs compound 14) was found to be 1.5 times.

Consider `COc1ccc(Oc2ccccc2NS(=O)(=O)c2ccc([N+](=O)[O-])cc2)cc1` [compound 11, N-(2–(4-methoxyphenoxy)phenyl)-4-nitrobenzenesulfonamide], for which the IC50 was found to be 0.8 µM in data set [1]; 0.681 µM in [2]; 15.4 µM in [3] (Homo sapiens, MCF7, 24 h, read-out: IC50, cell proliferation); 9.15 µM in data set [4] (Homo sapiens, MDA-MB-231, 24 h, read-out: IC50, cell proliferation); 14.7 µM in data set [5] (Homo sapiens, HCC1937, 24 h, read-out: IC50, cell proliferation). Moreover, the “fold more active than compound 10” value in [1] (ratio of IC50 values, compound 11 vs compound 10) turned out to be 1.5 fold. The “suppression of cell proliferation” value in data set [3] (24 h) is given as 23.5%; in data set [3] (48 h) it was 37.4%; in data set [4] (24 h), 38.9%; in data set [4] (48 h), 44.3%; in data set [5] (24 h), 31.0%; in data set [5] (48 h), 38.0%. Moreover, the “reduction of the number of colonies” value in [6] turned out to be 47.5%; in data set [7] (MDA-MB-231, high-dose 1 μM), 70.3%. Also, in [7] (MDA-MB-231, low-dose 0.3 μM), the number of colonies entry is reported as “decreased significantly”. Further, the entries for the “inhibition of breast cancer cells migration” value in [8] (1 μM) and in data set [8] (high-dose 3 μM) were “moderate inhibition” and “much more potently inhibitory effect”, respectively. Moreover, the “reduction in cell invasion” value in data set [9] is 31.5%; in [10] (MDA-MB-231, high-dose (3 μM)), 50.9%. Moreover, the “effect on cell invasion” value in [10] (MB-231 cells, low-dose (1 μM)) is reported as “weak effect”. Besides, the “PGC-1α, PDK4, osteopontin and pS2 mRNA expression” value in data set [11] is reported as “notably reduced”. The same compound displayed a tumour growth inhibition in data set [12] (MDA-MB-231 xenograft) of 23.58%. The “tumour volume at the end of the experiment” value in [12] (control 1508 mm^3) was 1152 mm^3. Further, the “effect of ERRα knock-down on compound-induced anti-proliferation” value in data set [13] was “knock-down of ERRα reduced compound 11 induced anti-proliferation”. Also, in data set [14], the “influence on weight of mice and overt toxicity” value is “no notably compound-related influences on the weight of mice or any other symptoms of overt toxicity”.

The compound `COc1ccc(Oc2ccccc2NS(=O)(=O)c2ccc(N)cc2)cc1` [compound 12, 4-Amino-N-(2–(4-methoxyphenoxy)phenyl)benzenesulfonamide] had an IC50 in data set [1] of more than 10 µM. Further, in [1] (reporter gene assay, HEK 293 T cells, 48 h), the “IC50, inhibition of ERRα transcriptional activity” value is “inactive”.

In turn, `Nc1ccc(S(=O)(=O)Nc2ccccc2Oc2ccc(Cl)cc2)cc1` [compound 13, 4-Amino-N-(2–(4-chlorophenoxy)phenyl)benzenesulfonamide] had an IC50 in [1] of 1.61 µM.

For the compound `Cc1ccc(Oc2ccccc2NS(=O)(=O)c2ccc(N)cc2)cc1` [compound 14, 4-Amino-N-(2-(p-tolyloxy)phenyl)benzenesulfonamide], the IC50 in data set [1] was 1.88 µM.
